Measurements: ChEMBL document CHEMBL1255350, “Plasma and cerebrospinal fluid pharmacokinetics of moxifloxacin in a patient with tuberculous meningitis” (Antimicrob Agents Chemother, 2008)
Converted amounts (≈) assume the structure as drawn.

Tests used:
[1] = test system: Homo sapiens; assay: Cardiotoxicity in patient with intracerebral and leptomeningeal tuberculosis assessed as QT prolongation at 400 […], po […]; format: toxicity, organism-based; design: route oral; conditions: in vivo
[2] = test system: Homo sapiens; assay: Cardiotoxicity in patient with intracerebral and leptomeningeal tuberculosis assessed as QT prolongation at 800 […], po […]; format: toxicity, organism-based; design: route oral; conditions: in vivo
[3] = test system: Homo sapiens; assay: Hepatotoxicity in patient with intracerebral and leptomeningeal tuberculosis at 400 […], po QD measured on day 3; format: toxicity, organism-based; design: route oral; conditions: in vivo
[4] = test system: Homo sapiens; assay: Hepatotoxicity in patient with intracerebral and leptomeningeal tuberculosis at 800 […], po QD measured on day 3; format: toxicity, organism-based; design: route oral; conditions: in vivo
Summary of the method: (§1)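 Safety was monitored during oral once-daily treatment at 400 and then 800 mg. QTc was tracked by ECG, and blood samples were taken for renal and liver function tests.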

[5] = test system: Homo sapiens; assay: Renal toxicity in patient with intracerebral and leptomeningeal tuberculosis at 400 […], po QD measured on day 3; format: organism-based; design: route oral; conditions: in vivo; summary of the method: as §1
[6] = test system: Homo sapiens; assay: Renal toxicity in patient with intracerebral and leptomeningeal tuberculosis at 800 […], po QD measured on day 3; format: organism-based; design: route oral; conditions: in vivo
[7] = test system: Mycobacterium tuberculosis; assay: Antimicrobial activity against Mycobacterium tuberculosis; format: functional
Summary of the method: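 MIC for the patient's isolate was determined by the Middlebrook 7H10 agar dilution method. It was used to calculate AUC0-24/MIC ratios.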

[8] = AUC (0 to 24 hrs) in plasma of patient with intracerebral and leptomeningeal tuberculosis at 400 […], po QD measured on day 3; format: ADME, organism-based; design: time < 24 hr, route oral; conditions: human
Summary of the method: (§2)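 Single patient with intracerebral and leptomeningeal TB without active meningitis. Oral dosing once daily at 400 mg, then 800 mg, each sampled at steady state on day 3. Blood and CSF were drawn through a peripheral intravenous catheter and an external lumbar drain into heparin tubes. Sampling was predose and at 2, 4, 8, 12 and 24 h. Plasma was spun 1,500 × g for 10 min at room temperature and stored at −20°C.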

[9] = AUC (0 to 24 hrs) in plasma of patient with intracerebral and leptomeningeal tuberculosis at 800 […], po QD measured on day 3; format: ADME, organism-based; design: time < 24 hr, route oral; conditions: human
[10] = AUC (0 to 24 hrs) in CSF of patient with intracerebral and leptomeningeal tuberculosis at 400 […], po QD measured on day 3; format: ADME, organism-based, Cerebrospinal fluid; design: time < 24 hr, dose 400 mg/kg, route oral; conditions: human
[11] = AUC (0 to 24 hrs) in CSF of patient with intracerebral and leptomeningeal tuberculosis at 800 […], po QD measured on day 3; format: ADME, organism-based, Cerebrospinal fluid; design: time < 24 hr, route oral; conditions: human
Summary of the method: (§3)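 Single patient on steady-state oral moxifloxacin, 400 or 800 mg once daily, sampled on day 3 of each dose. CSF was taken from an external lumbar drain and blood from a peripheral IV catheter into heparin tubes, predose and at 2, 4, 8, 12 and 24 h. Plasma was separated at 1,500 × g for 10 min at room temperature and stored at −20°C.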

[12] = fAUC (0 to 24 hrs) in plasma of patient with intracerebral and leptomeningeal tuberculosis at 400 […], po QD measured on day 3; format: ADME, organism-based; design: route oral; conditions: human, in vivo
[13] = fAUC (0 to 24 hrs) in plasma of patient with intracerebral and leptomeningeal tuberculosis at 800 […], po QD measured on day 3; format: ADME, organism-based; design: route oral; conditions: human, in vivo
[14] = fAUC (0 to 24 hrs) in CSF of patient with intracerebral and leptomeningeal tuberculosis at 400 […], po QD measured on day 3; format: ADME, organism-based, Cerebrospinal fluid; design: route oral; conditions: human, in vivo
Summary of the method: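 Same patient and sampling: oral 400 or 800 mg once daily at steady state, day 3 of each dose, predose to 24 h, with CSF from a lumbar drain and heparinized blood from an IV catheter. Free AUC0-24 was calculated assuming 40% protein binding.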

[15] = fAUC (0 to 24 hrs) in CSF of patient with intracerebral and leptomeningeal tuberculosis at 800 […], po QD measured on day 3; format: ADME, organism-based, Cerebrospinal fluid; design: dose 800 mg/kg, route oral; conditions: human, in vivo
[16] = Cmax in plasma of patient with intracerebral and leptomeningeal tuberculosis at 400 […], po QD measured on day 3; format: ADME, organism-based; design: route oral; conditions: human
[17] = Cmax in plasma of patient with intracerebral and leptomeningeal tuberculosis at 800 […], po QD measured on day 3; format: ADME, organism-based; design: route oral; conditions: human; summary of the method: as §2
[18] = Cmax in CSF of patient with intracerebral and leptomeningeal tuberculosis at 400 […], po QD measured on day 3; format: ADME, organism-based, Cerebrospinal fluid; design: route oral; conditions: human
[19] = Cmax in CSF of patient with intracerebral and leptomeningeal tuberculosis at 800 […], po QD measured on day 3; format: ADME, organism-based, Cerebrospinal fluid; design: route oral; conditions: human; summary of the method: as §3
[20] = Tmax in plasma of patient with intracerebral and leptomeningeal tuberculosis at 400 […], po QD measured on day 3; format: ADME, organism-based; design: route oral; conditions: human
[21] = Tmax in plasma of patient with intracerebral and leptomeningeal tuberculosis at 800 […], po QD measured on day 3; format: ADME, organism-based; design: route oral; conditions: human
[22] = Tmax in CSF of patient with intracerebral and leptomeningeal tuberculosis at 400 […], po QD measured on day 3; format: ADME, organism-based, Cerebrospinal fluid; design: route oral; conditions: human
[23] = Tmax in CSF of patient with intracerebral and leptomeningeal tuberculosis at 800 […], po QD measured on day 3; format: ADME, organism-based, Cerebrospinal fluid; design: route oral; conditions: human

## COc1c(N2C[C@@H]3CCCN[C@@H]3C2)c(F)cc2c(=O)c(C(=O)O)cn(C3CC3)c12 [MOXIFLOXACIN]
[1]
  Activity: Non-toxic
[2]
  Activity: Non-toxic
[3]
  Activity: Non-toxic
[4]
  Activity: Non-toxic
[5]
  Activity: Non-toxic
[6]
  Activity: Non-toxic
[7]
  MIC: 0.15 µg/mL (≈ 0.374 µM)
[8]
  AUC at 24 h: 8900 ng·h/mL
[9]
  AUC at 24 h: 19400 ng·h/mL
[10]
  AUC at 24 h: 8400 ng·h/mL
[11]
  AUC at 24 h: 14300 ng·h/mL
[12]
  fAUC: 5300 ng·h/mL
[13]
  fAUC: 11600 ng·h/mL
[14]
  fAUC: 8400 ng·h/mL
[15]
  fAUC: 14300 ng·h/mL
[16]
  Cmax: 1060 ng/mL
[17]
  Cmax: 2450 ng/mL
[18]
  Cmax: 616 ng/mL
[19]
  Cmax: 1420 ng/mL
[20]
  Tmax: 2 h
[21]
  Tmax: 2 h
[22]
  Tmax: 4 h
[23]
  Tmax: 4 h
